Assay results: ChEMBL document CHEMBL1681789, “New bichalcone analogs as NF-κB inhibitors and as cytotoxic agents inducing Fas/CD95-dependent apoptosis” (Bioorg Med Chem, 2011)
The source made the active and inactive calls. The calls are words filed in the database; no cut-off is given here.

Assays:
KB = assay: Cytotoxicity against human KB cells at 20 ug/ml after 3 days; format: functional, cell-based
[1] = Inhibition of Nitric oxide synthase activity in mouse BV2 cells assessed as LPS-induced NO production after 24 hrs by Griess reaction; format: cell-based; conditions: BV-2, 24 h
Outline: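 Murine BV2 microglia were cultured in DMEM with 5% FBS and given 1–50 µM drug with 0.5 µg/mL LPS. Nitrite accumulated in the medium over 24 h was measured by Griess reagent. IC50 values are means ± SEM from 3–6 experiments on different days using different passages.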

HCT-8 = assay: Cytotoxicity against human HCT8 cells at 20 ug/ml after 3 days; format: functional, cell-based
A549 = assay: Cytotoxicity against human A549 cells at 20 ug/ml after 3 days; format: functional, cell-based
BV-2 = assay: Inhibition of NADPH oxidase mediated-ROS production in mouse BV2 cells; format: cell-based
Outline: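 Compounds were incubated with 50 µg microglial cell homogenate for 20 min at 37 °C in the dark. Superoxide production was started with 200 µM NADPH, and chemiluminescence was followed for 30 min; the AUC represents ROS production. DPI served as positive control.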

DU-145 = assay: Cytotoxicity against human DU145 cells at 20 ug/ml after 3 days; format: functional, cell-based

Row | Compound | Activity (KB) | IC50 [1] [µM] | Activity (HCT-8) | Activity (A549) | inhibition (BV-2) | Activity (DU-145)
1 | O=C(/C=C/c1ccccc1)c1ccc(N2CCN(Cc3cc(C(=O)/C=C/c4ccccc4)ccc3O)CC2)cc1 | inactive | 2.8 | inactive | inactive | inactive | inactive
2 | COC(=O)[C@@H](N)CCCNC(=N)N[N+](=O)[O-] [L-NAME] | – | 18.9 | – | – | – | –
3 | COc1cc(C(C)=O)cc(CN2CCN(c3ccc(C(C)=O)cc3)CC2)c1O | inactive | 15.9 | inactive | inactive | inactive | inactive
4 | O=C(/C=C/c1ccccc1Cl)c1ccc(N2CCN(Cc3cc(C(=O)/C=C/c4ccccc4Cl)ccc3O)CC2)cc1 | inactive | 30.5 | inactive | inactive | inactive | inactive
5 | COc1ccc(/C=C/C(=O)c2ccc(N3CCN(Cc4cc(C(=O)/C=C/c5ccc(OC)cc5)cc(OC)c4O)CC3)cc2)cc1 | inactive | 3.5 | inactive | inactive | inactive | inactive
6 | CC(=O)c1ccc(N2CCN(Cc3cc(C(C)=O)ccc3O)CC2)cc1 | inactive | 6.6 | inactive | inactive | inactive | inactive
7 | Cn1cccc1/C=C/C(=O)c1ccc(N2CCN(Cc3cc(C(=O)/C=C/c4cccn4C)ccc3O)CC2)cc1 | inactive | 1.2 | inactive | inactive | inactive | inactive
8 | Cc1ccsc1/C=C/C(=O)c1ccc(N2CCN(Cc3cc(C(=O)/C=C/c4sccc4C)ccc3O)CC2)cc1 | inactive | 7.5 | inactive | inactive | inactive | inactive
9 | COc1cc(C(=O)/C=C/c2ccccc2Cl)cc(CN2CCN(c3ccc(C(=O)/C=C/c4ccccc4Cl)cc3)CC2)c1O | inactive | 10.9 | inactive | inactive | inactive | inactive
10 | COc1cc(C(=O)/C=C/c2cccs2)cc(CN2CCN(c3ccc(C(=O)/C=C/c4cccs4)cc3)CC2)c1O | inactive | 2.7 | inactive | inactive | inactive | inactive
11 | Cc1ccc(/C=C/C(=O)c2ccc(N3CCN(Cc4cc(C(=O)/C=C/c5ccc(C)o5)ccc4O)CC3)cc2)o1 | inactive | 2.4 | inactive | inactive | inactive | inactive
12 | COc1cc(C(=O)/C=C/c2sccc2C)cc(CN2CCN(c3ccc(C(=O)/C=C/c4sccc4C)cc3)CC2)c1O | inactive | 3.1 | inactive | inactive | inactive | inactive
13 | O=C(/C=C/c1ccco1)c1ccc(N2CCN(Cc3cc(C(=O)/C=C/c4ccco4)ccc3O)CC2)cc1 | inactive | 1.7 | inactive | inactive | inactive | inactive
14 | O=C(/C=C/c1ccc2c(c1)OCO2)c1ccc(N2CCN(Cc3cc(C(=O)/C=C/c4ccc5c(c4)OCO5)ccc3O)CC2)cc1 | inactive | 2.1 | inactive | inactive | inactive | inactive
